Results taken from ChEMBL document CHEMBL1138901, “Design, synthesis, and biological evaluation of the combinatorial library with a new spirodiketopiperazine scaffold. Discovery of novel potent and selective low-molecular-weight CCR5 antagonists” (J Med Chem, 2006).
Active and inactive are the calls of the source. The rule behind the calls is not given here.

Legend:
[1] = target: T1, C-C chemokine receptor type 5 (Homo sapiens, UniProt P51681); experiment: Antagonist activity against human recombinant CCR5 expressed in CHO cells assessed as inhibition of human MIP-1-alpha-stimulated calcium mobilization; assay type: functional, cell-based
How it was run: (§1)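 Human chemokine receptor-overexpressing CHO cells were stimulated with the matching human endogenous ligand, and calcium mobilization was read out. Library members were tested at 30 µM. Crude products were dissolved in DMSO as 10 mM stocks and used without further purification.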

[2] = target: T2, C-C chemokine receptor type 2 (Homo sapiens, UniProt P41597); experiment: Antagonist activity against human recombinant CCR2 expressed in CHO cells assessed as inhibition of human MCP1-stimulated calcium mobilization; assay type: functional, cell-based; how it was run: as §1
[3] = target: C-C chemokine receptor type 4 (Homo sapiens, UniProt P51679); experiment: Antagonist activity against human recombinant CCR4 expressed in CHO cells assessed as inhibition of human […]-stimulated calcium mobilization; assay type: functional, cell-based; how it was run: as §1
[4] = target: T3, C-X-C chemokine receptor type 4 (Homo sapiens, UniProt P61073); experiment: Antagonist activity against human recombinant CXCR4 expressed in CHO cells assessed as inhibition of human SDF1-alpha-stimulated calcium mobilization; assay type: functional, cell-based; how it was run: as §1
[5] = test system: Human immunodeficiency virus 1; experiment: Antiviral activity against T cell tropic HIV1 X4; assay type: functional, organism-based
[6] = target: T1, C-C chemokine receptor type 5; experiment: Inhibition of radio-isotope labeled MIP1-alpha binding to human recombinant CCR5
[7] = target: T2, C-C chemokine receptor type 2; experiment: Inhibition of radio-isotope labeled MCP1 binding to human recombinant CCR2
[8] = target: T3, C-X-C chemokine receptor type 4; experiment: Inhibition of radio-isotope labeled SDF1-alpha binding to human recombinant CXCR4
[9] = target: Muscarinic acetylcholine receptor M3 (Homo sapiens, UniProt P20309); experiment: Binding affinity to muscarinic M3 receptor
[10] = target: Sigma non-opioid intracellular receptor 1 (Homo sapiens, UniProt Q99720); experiment: Binding affinity to sigma receptor
Sequence of Sigma non-opioid intracellular receptor 1 (Q99720 whole entry): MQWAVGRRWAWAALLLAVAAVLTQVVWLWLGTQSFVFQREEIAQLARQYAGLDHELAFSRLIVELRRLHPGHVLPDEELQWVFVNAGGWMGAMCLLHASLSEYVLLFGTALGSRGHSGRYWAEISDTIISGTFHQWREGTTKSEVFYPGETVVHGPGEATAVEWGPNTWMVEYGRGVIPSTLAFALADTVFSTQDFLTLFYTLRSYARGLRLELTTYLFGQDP

T2 sequence (P41597 whole entry): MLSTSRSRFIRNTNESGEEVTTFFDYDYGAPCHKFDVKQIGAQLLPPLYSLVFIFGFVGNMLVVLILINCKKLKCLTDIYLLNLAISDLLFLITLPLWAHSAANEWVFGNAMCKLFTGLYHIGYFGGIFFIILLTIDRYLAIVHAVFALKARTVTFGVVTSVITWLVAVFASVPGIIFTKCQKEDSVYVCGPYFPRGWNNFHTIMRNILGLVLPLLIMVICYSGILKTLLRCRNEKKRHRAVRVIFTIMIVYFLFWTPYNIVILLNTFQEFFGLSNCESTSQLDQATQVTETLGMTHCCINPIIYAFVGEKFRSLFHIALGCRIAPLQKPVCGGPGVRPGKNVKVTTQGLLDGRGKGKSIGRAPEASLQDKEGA
T1 sequence (P51681 whole entry): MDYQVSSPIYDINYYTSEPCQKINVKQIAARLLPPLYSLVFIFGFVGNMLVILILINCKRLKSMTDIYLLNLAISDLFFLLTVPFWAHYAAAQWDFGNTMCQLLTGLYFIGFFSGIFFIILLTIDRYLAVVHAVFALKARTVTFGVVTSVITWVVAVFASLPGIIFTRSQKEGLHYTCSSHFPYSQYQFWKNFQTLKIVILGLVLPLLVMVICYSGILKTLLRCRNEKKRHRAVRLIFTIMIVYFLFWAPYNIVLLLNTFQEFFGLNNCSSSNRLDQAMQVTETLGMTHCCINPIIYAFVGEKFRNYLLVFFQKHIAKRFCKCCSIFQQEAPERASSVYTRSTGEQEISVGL
Sequence of C-C chemokine receptor type 4 (P51679 whole entry, looked up): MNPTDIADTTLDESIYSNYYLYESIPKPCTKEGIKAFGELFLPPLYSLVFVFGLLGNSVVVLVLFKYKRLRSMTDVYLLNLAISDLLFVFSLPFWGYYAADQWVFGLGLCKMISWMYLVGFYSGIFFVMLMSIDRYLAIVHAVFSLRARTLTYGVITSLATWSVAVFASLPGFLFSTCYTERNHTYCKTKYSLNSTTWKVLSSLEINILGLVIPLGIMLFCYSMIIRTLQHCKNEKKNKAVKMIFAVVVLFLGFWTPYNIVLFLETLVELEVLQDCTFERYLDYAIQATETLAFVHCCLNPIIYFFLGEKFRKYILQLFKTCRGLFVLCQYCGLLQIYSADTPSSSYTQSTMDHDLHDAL
T3 sequence (P61073 whole entry): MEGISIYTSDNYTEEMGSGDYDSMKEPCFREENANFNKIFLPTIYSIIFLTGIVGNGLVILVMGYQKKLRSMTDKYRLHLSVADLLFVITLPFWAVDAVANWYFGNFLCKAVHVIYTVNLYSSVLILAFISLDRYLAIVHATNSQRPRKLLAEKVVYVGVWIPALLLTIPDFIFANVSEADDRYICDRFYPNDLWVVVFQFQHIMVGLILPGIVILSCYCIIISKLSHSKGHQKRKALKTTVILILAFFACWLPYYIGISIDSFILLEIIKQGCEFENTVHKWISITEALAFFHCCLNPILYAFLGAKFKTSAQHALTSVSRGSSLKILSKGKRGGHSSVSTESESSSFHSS
Sequence of Muscarinic acetylcholine receptor M3 (P20309 whole entry): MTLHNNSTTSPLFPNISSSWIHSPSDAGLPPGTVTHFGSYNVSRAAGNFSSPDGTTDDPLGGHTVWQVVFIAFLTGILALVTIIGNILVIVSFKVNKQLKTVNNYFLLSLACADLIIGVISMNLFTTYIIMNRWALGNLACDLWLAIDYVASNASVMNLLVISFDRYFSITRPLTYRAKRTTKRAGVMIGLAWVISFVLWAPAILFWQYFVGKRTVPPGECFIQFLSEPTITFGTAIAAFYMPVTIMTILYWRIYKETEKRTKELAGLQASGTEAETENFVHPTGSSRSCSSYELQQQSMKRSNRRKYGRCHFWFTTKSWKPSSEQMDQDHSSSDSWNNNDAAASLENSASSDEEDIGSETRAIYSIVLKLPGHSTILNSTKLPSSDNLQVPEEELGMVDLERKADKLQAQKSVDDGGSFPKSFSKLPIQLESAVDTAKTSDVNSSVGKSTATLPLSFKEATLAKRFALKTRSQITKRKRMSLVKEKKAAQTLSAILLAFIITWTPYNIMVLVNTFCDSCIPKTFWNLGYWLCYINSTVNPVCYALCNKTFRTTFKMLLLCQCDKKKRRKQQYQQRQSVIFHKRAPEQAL

`CC(C)C[C@@H]1NC(=O)C2(CCN(Cc3ccccc3)CC2)N(Cc2ccccc2)C1=O` was tested, and the IC50 [1] was 3.2 µM, the IC50 [2] was > 30 µM and the IC50 [3] was > 30 µM. The IC50 [4] was > 30 µM and the Activity [5] was “inactive”.
`C=CCOc1ccc(CN2CCC3(CC2)C(=O)NC(CC2CCCCC2)C(=O)N3CCCC)cc1` (stereo unspecified) was tested, and the IC50 [1] was 0.05 µM, the IC50 [2] was > 10 µM and the IC50 [4] was > 10 µM. The IC50 [6] was 0.011 µM, the IC50 [7] was > 10 µM and the IC50 [8] was > 10 µM. The Activity [5] was “inactive”.
In the case of `CCCCN1C(=O)C(CC(C)C)NC(=O)C12CCN(Cc1ccc(Oc3ccccc3)cc1)CC2` (stereo unspecified), the IC50 [1] is reported as 0.12 µM, the IC50 [2] is reported as > 10 µM and the IC50 [4] is reported as > 10 µM. The IC50 [6] was 0.083 µM, the IC50 [7] was > 10 µM and the IC50 [8] was > 10 µM. The Activity [5] was “inactive”.
With `CCCCN1C(=O)C(CC(C)C)NC(=O)C12CCN(Cc1ccc3c(c1)OCCO3)CC2` (stereo unspecified) the IC50 [1] was 0.17 µM, the IC50 [2] was > 10 µM and the IC50 [4] was > 10 µM. For the same compound, the IC50 [6] was 0.02 µM, the IC50 [7] was > 10 µM and the IC50 [8] was > 10 µM. For the same compound, the Activity [5] was “inactive”.
For `CCCN1C(=O)[C@@H](CC2CCCCC2)NC(=O)C12CCN(CCCCCCc1ccccc1)CC2`, the IC50 [1] was 0.27 µM, the IC50 [2] was > 10 µM and the IC50 [3] was > 10 µM. The IC50 [4] was > 10 µM, the IC50 [6] was 0.86 µM and the IC50 [8] was > 10 µM. The Activity [5] was “inactive”.
In the case of `CCCCN1C(=O)C(CC(C)C)NC(=O)C12CCN(CCCCCCc1ccccc1)CC2` (stereo unspecified), the IC50 [1] is reported as 0.27 µM, the IC50 [2] is reported as > 10 µM and the IC50 [3] is reported as > 10 µM. The IC50 [4] was 6.7 µM, the IC50 [6] was 0.038 µM and the IC50 [7] was > 10 µM. For the same compound, the IC50 [8] was > 10 µM and the Activity [5] was “inactive”.
With `CC(C)C[C@H]1NC(=O)C2(CCN(Cc3ccccc3)CC2)N(Cc2ccccc2)C1=O` the IC50 [1] was 7.6 µM, the IC50 [2] was > 30 µM and the IC50 [3] was > 30 µM. For the same compound, the IC50 [4] was > 30 µM and the Activity [5] was “inactive”.
`CCCN1C(=O)[C@H](CC2CCCCC2)NC(=O)C12CCN(CCCCCCc1ccccc1)CC2` was tested, and the IC50 [1] was 0.3 µM, the IC50 [2] was > 10 µM and the IC50 [3] was > 10 µM. For the same compound, the IC50 [4] was > 10 µM, the IC50 [6] was 0.61 µM and the IC50 [8] was > 10 µM. The Activity [5] was “inactive”.
`CCCN1C(=O)C(CC(C)C)NC(=O)C12CCN(Cc1ccc(Oc3ccccc3)cc1)CC2` (stereo unspecified) was tested, and the IC50 [1] was 0.5 µM, the IC50 [2] was > 30 µM and the IC50 [3] was > 30 µM. For the same compound, the IC50 [4] was > 30 µM, the IC50 [6] was 0.017 µM and the IC50 [7] was > 30 µM. The IC50 [8] was > 30 µM and the Activity [5] was “inactive”.
For `CCCN1C(=O)[C@@H](CC(C)C)NC(=O)C12CCN(CCCCCCc1ccccc1)CC2`, the IC50 [1] was 3 µM, the IC50 [2] was > 10 µM and the IC50 [3] was > 10 µM. For the same compound, the IC50 [4] was > 10 µM and the Activity [5] was “inactive”.
`CCCCN1C(=O)C(CC2CCCCC2)NC(=O)C12CCN(Cc1ccc(Oc3ccccc3)cc1)CC2` (stereo unspecified) was tested, and the IC50 [1] was 0.17 µM, the IC50 [2] was > 10 µM and the IC50 [4] was > 10 µM. The IC50 [6] was 0.0061 µM, the IC50 [7] was > 10 µM and the IC50 [8] was > 10 µM. For the same compound, the Activity [5] was “inactive”.
For `CCCN1C(=O)[C@H](CC(C)C)NC(=O)C12CCN(CCCCCCc1ccccc1)CC2`, the IC50 [1] was 2 µM, the IC50 [2] was > 10 µM and the IC50 [3] was > 10 µM. The IC50 [4] was > 10 µM and the Activity [5] was “inactive”.
`CCCCN1C(=O)C(CC2CCCCC2)NC(=O)C12CCN(Cc1ccc(OC)cc1)CC2` (stereo unspecified) was tested, and the IC50 [1] was 0.12 µM, the IC50 [2] was > 30 µM and the IC50 [4] was > 30 µM. For the same compound, the IC50 [6] was 0.0045 µM, the IC50 [7] was > 30 µM and the IC50 [8] was > 30 µM. The Activity [5] was “inactive”.
In the case of `CCCCN1C(=O)C(CC(C)C)NC(=O)C12CCN(Cc1ccccc1)CC2` (stereo unspecified), the IC50 [1] is reported as 0.9 µM, the IC50 [2] is reported as > 30 µM and the IC50 [3] is reported as > 30 µM. For the same compound, the IC50 [4] was > 30 µM, the IC50 [6] was 0.56 µM and the IC50 [8] was > 10 µM. For the same compound, the Activity [5] was “inactive”.
For `CCCCN1C(=O)C(CC2CCCCC2)NC(=O)C12CCN(Cc1ccc3c(c1)OCCO3)CC2` (stereo unspecified), the IC50 [1] was 0.02 µM, the IC50 [2] was > 10 µM and the IC50 [4] was > 10 µM. The IC50 [6] was 0.0025 µM, the IC50 [7] was > 10 µM and the IC50 [8] was > 10 µM. The IC50 [9] was 2.07 µM, the IC50 [10] was 0.183 µM and the Activity [5] was “inactive”.
